Test results reported in the EternaBench riboswitch data.

System: MS2 coat protein
Experiment: apparent Kd, MS2 coat protein; higher = weaker binding; RNA-MaP array; theophylline 2 mM where present
Summary of the method: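 The apparent Kd is reported as the median of filtered per-cluster binding-curve fits. To get these curves, designs transcribed by stalled E. coli RNA polymerase on Illumina sequencing-chip clusters were titrated with SNAP-549-labelled MS2 coat protein from 0.7 or 1.5 nM, doubling to 3 µM. Titrations were run without and then with constant ligand in 100 mM Tris-HCl pH 7.5, 80 mM KCl, 4 mM MgCl2, BSA, DTT, yeast tRNA and Tween-20, and green signal was normalised to red-channel RNA signal and control-cluster median Fmax.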

[1] = designed as: ON switch for theophylline, no ligand
[2] = ligand present: theophylline, designed as: ON switch for theophylline
[3] = designed as: OFF switch for theophylline, no ligand
[4] = ligand present: theophylline, designed as: OFF switch for theophylline

| Sequence | apparent Kd [1] [nM] | apparent Kd [2] [nM] | apparent Kd [3] [nM] | apparent Kd [4] [nM] |
| --- | --- | --- | --- | --- |
| CCUGCGUUUCUUUUCUUUCGCAGGAAUGAUACCAGUAGGGAAACCUACCCUUGGCAGCAUGGGACAUGAGGAUCACCCAUGUUUU | 166 | 33.4 |  |  |
| CUGCCAUGCAGAGAUACCAGUGCGCUCAGCACAUGAGGAUCACCCAUGUCGGCUGCCGAUCACCCUUGGCAGCUCUGCAUGGCAG | 11.4 | 9.11 |  |  |
| GAUGAUAUUGCAGAUACCAGACACAUGAGGAUCACCCAUGUCUCUGAGAUGAAGGAUCGUGUCCCUUGGCAGCUGCGAUAUCAUC |  |  | 32.7 | 338 |
| GCAUGUGGAGUCUUACUAGAGAGGACAGAUACCAGUAAGAUGUGAUACCCUUGGCAGCUGCGAUUUACAUGAGGAUCACCCAUGU |  |  | 21.5 | 24.2 |
| AUCGUACCUGAGGAUACCAGCAUGUGAUCAUAACAUGAGGAUCACCCAUGUAAUCAGUGAUGCCCUUGGCAGCUUGAUCGGUACA | 80.1 | 24.9 |  |  |
| CUCUGAGUGAGUAAUCACUCAGAGGCGGAUACCAGCGAGGUCCAUCGCCCUUGGCAGCCGAACAUGAGGAUCACCCAUGUCGGUA | 10.7 | 14.6 |  |  |
| GAGCUGAUGUAGAGAAUAAAUAUAAGAGAUACCAGUACAGAAAUGUACCCUUGGCAGCUCAACUUUACAUGAGGAUCACCCAUGU |  |  | 13.9 | 18.8 |
| UCGUGUGUUUCGGAUACCAGUGAAAUCGAUACAUGAGGAUCACCCAUGUGAGAGGAUGUACACCCUUGGCAGCUGUCUGUAUCUG | 13.1 | 13.7 |  |  |
| UGUUUGGUGCGCGAGUGUUGGAUAAUUGAUACCAGUGUAGAUGUGCGCCCUUGGCAGCGAAUCCUAACAUGAGGAUCACCCAUGU | 43.8 | 57.1 |  |  |
| AUCGUACCUGAUGAUACCAGCAUGUGAUCGUAACAUGAGGAUCACCCAUGUGAUCAGUGAUGCCCUUGGCAGCAUGAUCGGUACA | 35.4 | 14.7 |  |  |
| ACGAUGCGACAUGAGGAUCACCCAUGUGAUACCAGCCUGGAAACAGGCCCUUGGCAGCACAAAUACUCCAGAAACGCAUCGAAUA |  |  | 267 | 439 |
| GAGCUGAUGUAGGCCGGAUAUCCGGGAGAUACCAGUACAGAAAUGUACCCUUGGCAGCUCUUUCCUACAUGAGGAUCACCCAUGU |  |  | 16.6 | 96 |
| UCGUGGUCCGCAAGGACCGGGAGUUGCGAUACCAGCACGGUAACGUGCCCUUGGCAGCGCACAUGAGGAUCACCCAUGUGGUGUU |  |  | 229 | 514 |
| AUAAAUAUAACCGAUACCAGCCUUAUACAUGAGGAUCACCCAUGUUAUGCUUCCUUUUUUGGCCCUUGGCAGCGGAAAUGGGUAA | 81.7 | 36.2 |  |  |
| CGUGUCGUAACUGAUACCAGUGUACUGACAUGAGGAUCACCCAUGUUGGGUUUUGUUGUACACCCUUGGCAGCAGAAUCGAUACG |  |  | 76.9 | 119 |
| ACACGAGGAUCACCCGUGUCAUGUGGUGAUACCAGUUUACAUGAGAACCCUUGGCAGCAUAACAACAUGAGGAUCACCCAUGUCA | 32.3 | 41.7 |  |  |
| AGAUUAAAGAGUGAUACCAGACUACAUGAGGAUCACCCAUGUUACAUUUGAGUAGCUUUAGUCCCUUGGCAGCACUUUAUGUACA |  |  | 45.5 | 17.6 |
| AAAUAAAUAACUGAUACCAGUCGGACAACAUGAGGAUCACCCAUGUUCACCCAUGUUGAGGACCCUUGGCAGCAGAAAUAUAAAA |  |  | 92.3 | 185 |

| Sequence | apparent Kd [1] [nM] | apparent Kd [2] [nM] | apparent Kd [3] [nM] | apparent Kd [4] [nM] |
| --- | --- | --- | --- | --- |
| GUAUGGAAACAUACUUGGGUAUCAUGAGAUACCAGUACAGAAAUGUACCCUUGGCAGCUCAAGCAUACAUGAGGAUCACCCAUGU |  |  | 18 | 27.1 |
| GAUGAACUAUUUGAUACCAGACUACAUGAGGAUCACCCAUGUGUGUUAAUUUUUCAGUCAGUCCCUUGGCAGCAAAUAGUUUAUC |  |  | 61.2 | 146 |
| AUUAUCAUGGUCAUAUAUAUAUCGUCAGAUACCAGACUAGAUAUAGUCCCUUGGCAGCUGUUACAUGAGGAUCACCCAUGUUAUA |  |  | 138 | 47.8 |
| UGAUCCUGCAGGGAUACCAGCGCCGCUUGAUAACUGUGCACAUGAGGAUCACCCAUGUAGCGCCCUUGGCAGCCCAGCUAGAGGG | 25.4 | 23 |  |  |
| GGUGGCGUGACGGAUACCAGCCACCGCCGCAAGGCCACAUGAGGAUCACCCAUGUUGGGUGGCCCUUGGCAGCUGUCGUGCGGCG | 157 | 281 |  |  |
| CAUACUUUAGUAUGACGUGUGGGCAGUGAUACCAGAUACGAAAGUAUCCCUUGGCAGCACAACAUGAGGAUCACCCAUGUAAUUA | 20.5 | 31.3 |  |  |
| GGUGGGACUUGUGAUACCAGCCCAGUUCUAAUCGAACUGCACAUGAGGAUCACCCAUGUCGGCCCUUGGCAGCAUGAGUAUUUAU | 322 | 19.3 |  |  |
| CAUUAAGUAACUGAUACCAGUGUACUGACAUGAGGAUCACCCAUGUUGGGUUUUGUUGUACACCCUUGGCAGCAGAAUCUUAAUG |  |  | 68.7 | 95.5 |
| AAUAACAUGAGGAUCACCCAUGUAAAAGAUACCAGAUGCAUGAUGAUCCCUUGGCAGCUUAAAACGCGAUUGGAAACAAUCGCGA | 31.2 | 126 |  |  |
| AGACAUGUAAGAUAAAUGACUUAUACAGAUACCAGACUAGUCAAUGUCCCUUGGCAGCUGCAUAACAUGAGGAUCACCCAUGUAA |  |  | 26.7 | 32.7 |
| CUAUAAGUAACUGAUACCAGUGUACUGACAUGAGGAUCACCCAUGUUGGGUUUUGUUGUACACCCUUGGCAGCAGAAUCUUGUAG |  |  | 62.1 | 85 |
| UUAAUGGAGCUUUAAUUUACGAUUUCUGAUACCAGUGUUUCAUUUCACCCUUGGCAGCAGUGACAUGAGGAUCACCCAUGUAAUA | 25.4 | 23.5 |  |  |
| UUUGAGAUAACAGAUACCAGCGUGUUAUAAAACAUGAGGAUCACCCAUGUAGUGAUCAAGCGCCCUUGGCAGCUGGUAUUUUAGG | 95.2 | 210 |  |  |
| ACAUGAGGAUCACCCAUGUCACGGCACGAUACCAGCUGAUCCGGUGGCCCUUGGCAGCGUGACGUUUGGUCCCGCGGAUGACACG | 134 | 43 |  |  |
| GGGUGCGGGAUAGAUACCAGUGCCUUAAAAUAGGCACAUGAGGAUCACCCAUGUACCGGGCGCCCUUGGCAGCUAGUACCAUCCA | 127 | 181 |  |  |
| UAUAUAUAUAUUGAUACCAGCAGAGAAAACAUAUAUCCUAACAUGAGGAUCACCCAUGUAUGCCCUUGGCAGCGAUAUAUAUAUA |  |  | 26 | 32.3 |
| GGUGAUCCGUGCUGCCGGAUCAUCGGUGAUACCAGCAUCGAAAGAUGCCCUUGGCAGCACCAACAUGAGGAUCACCCAUGUAAUA | 206 | 73.4 |  |  |
